Assay [1] relates to MCF7. As to the kind of experiment: Induction of apoptosis in human MCF7 cells assessed as DNA fragmentation at 0.25 uM after 24 hrs. Type of assay: functional, cell-based. Summed up: (§1)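 Treated 24 h with 0.25–0.74 range. Then 1 × 10^5 cells trypsinized, PBS-washed (4 °C, pH 7.4), lysed 10 min on ice (10 mM Tris-HCl pH 7.4, 10 mM EDTA, 0.5% SDS). RNase A 1 h at 37 °C, then proteinase K 4 h at 50 °C. DNA ethanol/sodium acetate precipitated, run on 1.5% agarose with ethidium bromide, viewed under UV.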

Assay [2] relates to MCF7. Description: Induction of apoptosis in human MCF7 cells assessed as DNA fragmentation at 0.74 uM after 24 hrs. Type of assay: functional, cell-based. Put shortly:
as §1

The test system of assay [3] is MDA-MB-231. As to the kind of experiment: Induction of apoptosis in human MDA-MB-231 cells assessed as DNA fragmentation at 0.25 uM after 24 hrs. The format is functional, cell-based. Put shortly: as §1
The subject of assay [4] is MDA-MB-231. Description: Induction of apoptosis in human MDA-MB-231 cells assessed as DNA fragmentation at 0.74 uM after 24 hrs. Type of assay: functional, cell-based. Put shortly:
as §1

Assay [5] concerns MCF7. Description: Induction of apoptosis in human MCF7 cells assessed as appearance of fragmented nuclei at 0.5 uM after 24 hrs by Hoechst staining. Type of assay: functional, cell-based. Summed up: (§2)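 1 × 10^4 cells grown on coverslips, treated 24 h, PBS-washed, fixed in 4% paraformaldehyde 15 min. Stained with Hoechst at 1.0 ug/ml for 15 min at 4 °C, washed, mounted, and examined by fluorescence microscopy; untreated cells as control.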

Assay [6] deals with MCF7. Description: Induction of apoptosis in human MCF7 cells assessed as appearance of fragmented nuclei at 0.74 uM after 24 hrs by Hoechst staining. The format is functional, cell-based. Summed up:
as §2

Assay [7] has as its system MDA-MB-231. As to the kind of experiment: Induction of apoptosis in human MDA-MB-231 cells assessed as appearance of fragmented nuclei at 0.5 uM after 24 hrs by Hoechst staining. The format is functional, cell-based. Summed up:
as §2

Assay [8] concerns MDA-MB-231. Description: Induction of apoptosis in human MDA-MB-231 cells assessed as appearance of fragmented nuclei at 0.74 uM after 24 hrs by Hoechst staining. Type of assay: functional, cell-based. Put shortly: as §2
Assay [9] relates to MCF7. As to the kind of experiment: Cytotoxicity against human MCF7 cells after 72 hrs by MTT assay. Type of assay: functional, cell-based. The following applies: mcf7. Summed up: (§3)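 Seeded at 5000–10000 cells/well, incubated at 37 °C in CO2 with compounds at a range of concentrations, controls included, in triplicate wells. After 72 h, MTT solution (5 mg/mL) added; absorbance read at 540 nm. % cytotoxicity = 100 × [1 − (X/R1)] versus control absorbance; IC50 by nonlinear regression. Values are means of at least two independent experiments, three determinations each.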
(Tetrazolium assays rely on reduction of a dye to a coloured formazan, in cell work by metabolically active cells.)

Assay [10] deals with SW-620. Description: Cytotoxicity against human SW620 cells after 72 hrs by MTT assay. The format is functional, cell-based. Conditions: sw-620. Summed up:
as §3

Assay [11] relates to DU-145. As to the kind of experiment: Cytotoxicity against human DU145 cells after 72 hrs by MTT assay. Type of assay: functional, cell-based. Conditions: du-145. Summed up: as §3
Assay [12] relates to KB. Description: Cytotoxicity against human KB cells after 72 hrs by MTT assay. Type of assay: functional, cell-based. Put shortly: as §3
The subject of assay [13] is PA-1. Description: Cytotoxicity against human PA1 cells after 72 hrs by MTT assay. The format is functional, cell-based. Conditions: pa-1. Summed up: as §3
Assay [14] relates to K562. Description: Cytotoxicity against human K562 cells after 72 hrs by MTT assay. Type of assay: functional, cell-based. The following applies: for IC50: k562. Summed up: as §3
Assay [15] has as its system MIA PaCa-2. Description: Cytotoxicity against human MIAPaCa2 cells after 72 hrs by MTT assay. Type of assay: functional, cell-based. Conditions: mia paca-2. Summed up: as §3
For assay [16], the system named is A549. Description: Cytotoxicity against human […] cells after 72 hrs by MTT assay. Type of assay: functional, cell-based. Conditions: a549. Summed up: as §3
Assay [17] can be described thus: Cytotoxicity against mouse NIH/3T3 cells after 72 hrs by MTT assay. Type of assay: cell-based, NIH3T3. Conditions: nih3t3. Summed up:
as §3

Assay [18] deals with MDA-MB-231. Description: Cell cycle arrest in human MDA-MB-231 cells assessed as accumulation at G1 phase at o.74 uM after 24 hrs using propidium iodide staining by flow cytometry. The format is functional. (In general: Flow cytometry measures light scatter and fluorescence of single cells or particles in a stream.)
In assay [19] the test system is MDA-MB-231. As to the kind of experiment: Cell cycle arrest in human MDA-MB-231 cells assessed as accumulation at S phase at o.74 uM after 24 hrs using propidium iodide staining by flow cytometry. The format is functional.
For assay [20], the system named is MDA-MB-231. Description: Cell cycle arrest in human MDA-MB-231 cells assessed as accumulation at G2 phase at o.74 uM after 24 hrs using propidium iodide staining by flow cytometry. The format is functional.
For assay [21], the system named is MCF7. Description: Cell cycle arrest in human MCF7 cells assessed as accumulation at G1 phase at 0.5 uM after 24 hrs using propidium iodide staining by flow cytometry. The format is functional.
Assay [22] has as its system MCF7. As to the kind of experiment: Cell cycle arrest in human MCF7 cells assessed as accumulation at S phase at 0.5 uM after 24 hrs using propidium iodide staining by flow cytometry. The format is functional.
Assay [23] has as its system MCF7. As to the kind of experiment: Cell cycle arrest in human MCF7 cells assessed as accumulation at G2 phase at 0.5 uM after 24 hrs using propidium iodide staining by flow cytometry. Type of assay: functional.
Assay [24] deals with MCF7. Description: Cell cycle arrest in human MCF7 cells assessed as accumulation at G1 phase at o.74 uM after 24 hrs using propidium iodide staining by flow cytometry. The format is functional.
The test system of assay [25] is MCF7. As to the kind of experiment: Cell cycle arrest in human MCF7 cells assessed as accumulation at S phase at o.74 uM after 24 hrs using propidium iodide staining by flow cytometry. The format is functional.
Assay [26] concerns MCF7. Description: Cell cycle arrest in human MCF7 cells assessed as accumulation at G2 phase at o.74 uM after 24 hrs using propidium iodide staining by flow cytometry. Type of assay: functional.
Assay [27] deals with MDA-MB-231. Description: Cell cycle arrest in human MDA-MB-231 cells assessed as accumulation at G1 phase at 0.5 uM after 24 hrs using propidium iodide staining by flow cytometry. The format is functional.
Assay [28] concerns MDA-MB-231. As to the kind of experiment: Cell cycle arrest in human MDA-MB-231 cells assessed as accumulation at S phase at 0.5 uM after 24 hrs using propidium iodide staining by flow cytometry. Type of assay: functional.
Assay [29] deals with MDA-MB-231. As to the kind of experiment: Cell cycle arrest in human MDA-MB-231 cells assessed as accumulation at G2 phase at 0.5 uM after 24 hrs using propidium iodide staining by flow cytometry. The format is functional.

Each structure is given as a SMILES string. pIC50: −log10 of the molar value. Active and inactive are the calls of the source. No cut-off for these calls is given here.

As to `COC(=O)[C@@H]1Cc2c([nH]c3ccccc23)[C@@H](c2ccc(OC)cc2)N1c1nc(N2CCN(C)CC2)nc(N2CCN(C)CC2)n1` [listing 1 of 2 here], the result in [1], in assay [2], in [3], in assay [4], in [5] and in assay [6] was Active. In addition, the outcome in assay [7] and in assay [8] was Active.

`CCCNc1nc(NCCC)nc(N2[C@@H](c3ccc(OC)cc3)c3[nH]c4ccccc4c3C[C@@H]2C(=O)OC)n1` (racemic): the IC50 result in assay [9], in assay [10], in [11], in [13], in [14] and in [15] was “Not Active” each time. Further, the IC50 entry in assay [16] and in assay [17] was “Not Active” throughout. In addition, the pIC50 (commonly −log10 of the IC50, conventionally taken in molar units) in [12] (Homo sapiens, KB, 72 h) is 6.91.

On to `COC(=O)[C@@H]1Cc2c([nH]c3ccccc23)[C@@H](c2ccc(OC)cc2)N1c1nc(N2CCN(C)CC2)nc(N2CCN(C)CC2)n1` [listing 2 of 2 here], for which the Activity came out at 65.11% in [18]; 21.91% in [19]; 12.98% in assay [20]; 64.4% in [21]; 35.5% in assay [22]; 0.09% in assay [23]. Moreover, the Activity in [24] was found to be 76.68%; in assay [25] it was 0.12%; in assay [26], 23.2%; in assay [27] it was 64.63%; in assay [28], 22.74%; in [29] it was 12.63%. Moreover, the pIC50 was 6.13 in assay [9] (read-out: IC50); 5.87 in assay [10] (read-out: IC50); 5.17 in assay [11] (read-out: IC50); 5.09 in [12] (kb); 5.74 in assay [13] (read-out: IC50); 5.34 in assay [14] (Homo sapiens, K562, 72 h, read-out: IC50). The pIC50 in assay [15] (read-out: IC50) is 5.64; in [16] (read-out: IC50) it was 5.68; in [17] (read-out: IC50) it was 5.71.

`CCCNc1nc(NCCC)nc(N2[C@@H](c3ccc(C)cc3)c3[nH]c4ccccc4c3C[C@@H]2C(=O)OC)n1` (racemic): the IC50 entry in assay [9], in assay [10], in [11], in assay [13], in [14] and in assay [15] was “Not Active” each time. Moreover, the IC50 result in [16] and in [17] was “Not Active” throughout. For the same molecule, the pIC50 in [12] (Homo sapiens, KB, 72 h) was 6.18.

The values above are taken from ChEMBL document CHEMBL1165881, “Synthesis and cytotoxicity evaluation of (tetrahydro-beta-carboline)-1,3,5-triazine hybrids as anticancer agents” (Eur J Med Chem, 2010).
